Test results as given in ChEMBL document CHEMBL1150393, “Evaluation of radiolabeled (hetero)aromatic analogues of N-(2-diethylaminoethyl)-4-iodobenzamide for imaging and targeted radionuclide therapy of melanoma” (J Med Chem, 2008).

Assays:
[1] = tested on: Spleen; test: Biodistribution in spleen of C57BL/6 mouse bearing mouse B16-F0 cells at 0.74 to 0.92 MBq, iv after 1 hr; assay type: ADME, organism-based; settings: in vivo
Summary of the method: (§1)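 [¹²⁵I]-labelled compound given iv by tail vein (0.1 µmol per mouse) to male C57BL6 mice bearing s.c. B16-F0 flank tumours (5 × 10⁵ cells in PBS). Two mice per time point were killed by CO₂, frozen in liquid nitrogen and cut into 40 µm cryosections, eight slices per mouse. Slice radioactivity was read on a multiwire proportional counter, converted to kBq/g and reported as %ID/g.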

[2] = Ratio of drug level in tumor to lung of C57BL/6 mouse bearing mouse B16-F0 cells at 0.74 to 0.92 MBq, iv after 1 hr; assay type: ADME, organism-based; settings: in vivo
Summary of the method: (§2)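 Tumour and organ radioactive concentrations came from whole-body cryosection counting (40 µm slices, eight per mouse, two mice per time) after tail-vein injection of the [¹²⁵I]-labelled compound (0.1 µmol) into male C57BL6 mice bearing s.c. B16-F0 melanoma. Each value is the ratio of the tumour concentration to the organ concentration.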

[3] = tested on: Liver; test: Biodistribution in liver of C57BL/6 mouse bearing mouse B16-F0 cells at 0.74 to 0.92 MBq, iv after 1 hr; assay type: ADME, organism-based; settings: in vivo
Summary of the method: (§3)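 Male C57BL6 mice with s.c. left-flank B16-F0 melanoma (5 × 10⁵ cells in PBS). Two mice per time point frozen in liquid nitrogen after CO₂ sacrifice. Eight 40 µm whole-body cryosections per mouse read by multiwire proportional counter. cpm/mm² converted to kBq/g and expressed as %ID/g.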

[4] = tested on: Spleen; test: Biodistribution in spleen of C57BL/6 mouse bearing mouse B16-F0 cells at 0.74 to 0.92 MBq, iv after 6 hrs; assay type: ADME, organism-based; settings: in vivo; summary of the method: as §1
[5] = tested on: Brain; test: Biodistribution in brain of C57BL/6 mouse bearing mouse B16-F0 cells at 0.74 to 0.92 MBq, iv after 1 hr; assay type: ADME, organism-based; settings: in vivo; summary of the method: as §3
[6] = tested on: Kidney; test: Biodistribution in kidney of C57BL/6 mouse bearing mouse B16-F0 cells at 0.74 to 0.92 MBq, iv after 6 hrs; assay type: ADME, organism-based; settings: in vivo; summary of the method: as §3
[7] = tested on: Lung; test: Biodistribution in lung of C57BL/6 mouse bearing mouse B16-F0 cells at 0.74 to 0.92 MBq, iv after 6 hrs; assay type: ADME, organism-based; settings: in vivo; summary of the method: as §3
[8] = Biodistribution in uvea of C57BL/6 mouse bearing mouse B16-F0 cells at 0.74 to 0.92 MBq, iv after 6 hrs; assay type: ADME, organism-based, Uveal tract; settings: in vivo; summary of the method: as §1
[9] = tested on: Muscle tissue; test: Biodistribution in muscle of C57BL/6 mouse bearing mouse B16-F0 cells at 0.74 to 0.92 MBq, iv after 6 hrs; assay type: ADME, organism-based; settings: in vivo; summary of the method: as §3
[10] = Ratio of drug level in tumor to lung of C57BL/6 mouse bearing mouse B16-F0 cells at 0.74 to 0.92 MBq, iv after 3 hrs; assay type: ADME, organism-based; settings: in vivo; summary of the method: as §2
[11] = Biodistribution in tumor of C57BL/6 mouse bearing mouse B16-F0 cells at 0.74 to 0.92 MBq, iv after 24 hrs; assay type: ADME, organism-based, Neoplasm; settings: in vivo; summary of the method: as §1
[12] = Biodistribution in intestinal content of C57BL/6 mouse bearing mouse B16-F0 cells at 0.74 to 0.92 MBq, iv after 3 hrs; assay type: ADME, organism-based; settings: in vivo; summary of the method: as §3
[13] = Biodistribution in Stomach content of C57BL/6 mouse bearing mouse B16-F0 cells at 0.74 to 0.92 MBq, iv after 6 hrs; assay type: ADME, organism-based; settings: in vivo; summary of the method: as §3
[14] = tested on: Brain; test: Biodistribution in brain of C57BL/6 mouse bearing mouse B16-F0 cells at 0.74 to 0.92 MBq, iv after 3 hrs; assay type: ADME, organism-based; settings: in vivo; summary of the method: as §3
[15] = Biodistribution in uvea of C57BL/6 mouse bearing mouse B16-F0 cells at 0.74 to 0.92 MBq, iv after 3 hrs; assay type: ADME, organism-based, Uveal tract; settings: in vivo; summary of the method: as §1
[16] = Biodistribution in uvea of C57BL/6 mouse bearing mouse B16-F0 cells at 0.74 to 0.92 MBq, iv after 72 hrs; assay type: ADME, organism-based, Uveal tract; settings: in vivo; summary of the method: as §1
[17] = tested on: Lung; test: Biodistribution in lung of C57BL/6 mouse bearing mouse B16-F0 cells at 0.74 to 0.92 MBq, iv after 3 hrs; assay type: ADME, organism-based; settings: in vivo; summary of the method: as §3
[18] = tested on: Muscle tissue; test: Biodistribution in muscle of C57BL/6 mouse bearing mouse B16-F0 cells at 0.74 to 0.92 MBq, iv after 1 hr; assay type: ADME, organism-based; settings: in vivo; summary of the method: as §3
[19] = Partition coefficient, log P in phosphate buffer solution at pH 7.4; assay type: physicochemical
Summary of the method: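 Shake-flask partition: 50 µM [¹²⁵I]-labelled compound in phosphate buffer pH 7.4 was mixed with 2 mL n-octanol. Each phase was γ-counted, P was taken as the octanol/buffer activity ratio, and log P was reported.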

[20] = tested on: Lung; test: Biodistribution in lung of C57BL/6 mouse bearing mouse B16-F0 cells at 0.74 to 0.92 MBq, iv after 1 hr; assay type: ADME, organism-based; settings: in vivo; summary of the method: as §3
[21] = Biodistribution in Stomach content of C57BL/6 mouse bearing mouse B16-F0 cells at 0.74 to 0.92 MBq, iv after 1 hr; assay type: ADME, organism-based; settings: in vivo; summary of the method: as §3
[22] = Biodistribution in tumor of C57BL/6 mouse bearing mouse B16-F0 cells at 0.74 to 0.92 MBq, iv after 1 hr; assay type: ADME, organism-based, Neoplasm; settings: in vivo; summary of the method: as §1
[23] = Ratio of drug level in tumor to brain of C57BL/6 mouse bearing mouse B16-F0 cells at 0.74 to 0.92 MBq, iv after 3 hrs; assay type: ADME, organism-based; settings: in vivo; summary of the method: as §2
[24] = tested on: Thyroid gland; test: Biodistribution in thyroid of C57BL/6 mouse bearing mouse B16-F0 cells at 0.74 to 0.92 MBq, iv after 24 hrs; assay type: ADME, organism-based; settings: in vivo; summary of the method: as §1
[25] = tested on: Thyroid gland; test: Biodistribution in thyroid of C57BL/6 mouse bearing mouse B16-F0 cells at 0.74 to 0.92 MBq, iv after 6 hrs; assay type: ADME, organism-based; settings: in vivo; summary of the method: as §1
[26] = tested on: Pancreas; test: Biodistribution in pancreas of C57BL/6 mouse bearing mouse B16-F0 cells at 0.74 to 0.92 MBq, iv after 1 hr; assay type: ADME, organism-based; settings: in vivo; summary of the method: as §3
[27] = Biodistribution in tumor of C57BL/6 mouse bearing mouse B16-F0 cells at 0.74 to 0.92 MBq, iv after 72 hrs; assay type: ADME, organism-based, Neoplasm; settings: in vivo; summary of the method: as §1
[28] = tested on: Blood; test: Biodistribution in blood of C57BL/6 mouse bearing mouse B16-F0 cells at 0.74 to 0.92 MBq, iv after 3 hrs; assay type: ADME, organism-based; settings: in vivo; summary of the method: as §3
[29] = Biodistribution in uvea of C57BL/6 mouse bearing mouse B16-F0 cells at 0.74 to 0.92 MBq, iv after 1 hr; assay type: ADME, organism-based, Uveal tract; settings: in vivo; summary of the method: as §1
[30] = Biodistribution in intestinal content of C57BL/6 mouse bearing mouse B16-F0 cells at 0.74 to 0.92 MBq, iv after 1 hr; assay type: ADME, organism-based; settings: in vivo; summary of the method: as §3
[31] = Ratio of drug level in tumor to lung of C57BL/6 mouse bearing mouse B16-F0 cells at 0.74 to 0.92 MBq, iv after 6 hrs; assay type: ADME, organism-based; settings: in vivo; summary of the method: as §2
[32] = tested on: Spleen; test: Biodistribution in spleen of C57BL/6 mouse bearing mouse B16-F0 cells at 0.74 to 0.92 MBq, iv after 3 hrs; assay type: ADME, organism-based; settings: in vivo; summary of the method: as §1
[33] = tested on: Kidney; test: Biodistribution in kidney of C57BL/6 mouse bearing mouse B16-F0 cells at 0.74 to 0.92 MBq, iv after 1 hr; assay type: ADME, organism-based; settings: in vivo; summary of the method: as §3
[34] = tested on: Muscle tissue; test: Biodistribution in muscle of C57BL/6 mouse bearing mouse B16-F0 cells at 0.74 to 0.92 MBq, iv after 3 hrs; assay type: ADME, organism-based; settings: in vivo; summary of the method: as §3
[35] = Biodistribution in intestinal content of C57BL/6 mouse bearing mouse B16-F0 cells at 0.74 to 0.92 MBq, iv after 24 hrs; assay type: ADME, organism-based; settings: in vivo; summary of the method: as §3

| Structure (SMILES) | Drug uptake [1] [% ID/g] | Ratio [2] | Drug uptake [3] [% ID/g] | Drug uptake [4] [% ID/g] | Drug uptake [5] [% ID/g] | Drug uptake [6] [% ID/g] | Drug uptake [7] [% ID/g] | Drug uptake [8] [% ID/g] | Drug uptake [9] [% ID/g] | Ratio [10] | Drug uptake [11] [% ID/g] | Drug uptake [12] [% ID/g] | Drug uptake [13] [% ID/g] | Drug uptake [14] [% ID/g] | Drug uptake [15] [% ID/g] | Drug uptake [16] [% ID/g] | Drug uptake [17] [% ID/g] | Drug uptake [18] [% ID/g] | logD [19] | Drug uptake [20] [% ID/g] | also measured |
| --- | --- | --- | --- | --- | --- | --- | --- | --- | --- | --- | --- | --- | --- | --- | --- | --- | --- | --- | --- | --- | --- |
| CCN(CC)CCNC(=O)c1ccc([125I])nc1.Cl.Cl | 5.44 | 2.04 | 5.14 | 2.35 | 0.64 | 3.5 | 3.21 | 11.5 | 0.53 | 2.34 | 2.7 | 4.94 | 50.21 | 0.22 | 12.69 | 2.54 | 3.96 | 1.48 | -0.29 | 7.59 | Drug uptake [21]: 34.8 % ID/g; Drug uptake [22]: 15.5 % ID/g; Ratio [23]: 42.14; Drug uptake [24]: 111.3 % ID/g; Drug uptake [25]: 7.92 % ID/g; Drug uptake [26]: 3.94 % ID/g; Drug uptake [27]: 0.9 % ID/g; Drug uptake [28]: 4.22 % ID/g; Drug uptake [29]: 16.66 % ID/g; Drug uptake [30]: 13.44 % ID/g; Ratio [31]: 2.17; Drug uptake [32]: 2.68 % ID/g; Drug uptake [33]: 6.08 % ID/g |
| CCN(CC)CCNC(=O)c1ccc2cc([125I])ccc2n1.Cl.Cl | 11.56 | 2.09 | 10.92 | 7.6 | 1.96 | 7.6 | 5.32 | 36.62 | 0.95 | 4.54 | 12.1 | 20.65 | 65.36 | 0.83 | 33.1 | 18.3 | 5.58 | 1.79 | 1.87 | 9.41 | Drug uptake [34]: 1.14 % ID/g; Drug uptake [21]: 48.03 % ID/g; Drug uptake [22]: 19.6 % ID/g; Ratio [23]: 30.54; Drug uptake [26]: 9.8 % ID/g; Drug uptake [27]: 5.9 % ID/g; Drug uptake [35]: 1.45 % ID/g; Drug uptake [28]: 5.57 % ID/g; Drug uptake [29]: 32.71 % ID/g; Drug uptake [30]: 15.78 % ID/g; Ratio [31]: 3.23; Drug uptake [32]: 10.63 % ID/g; Drug uptake [33]: 11.82 % ID/g |
| CCN(CC)CCNC(=O)c1cc2cc([125I])ccc2[nH]1.Cl | 8.09 | 0.58 | 11.86 | 1.68 | 4.84 | 2.5 | 1.7 | 13.2 | 0.31 | 2.95 | 8.2 | 112.56 | 21.84 | 1.73 | 12.78 | 5.86 | 3.46 | 1.5 | 1.69 | 14.41 | Drug uptake [34]: 0.49 % ID/g; Drug uptake [21]: 35.41 % ID/g; Drug uptake [22]: 8.3 % ID/g; Ratio [23]: 3.91; Drug uptake [26]: 7.15 % ID/g; Drug uptake [27]: 0.8 % ID/g; Drug uptake [35]: 3.31 % ID/g; Drug uptake [28]: 0.79 % ID/g; Drug uptake [29]: 11.7 % ID/g; Drug uptake [30]: 76.74 % ID/g; Ratio [31]: 5.79; Drug uptake [32]: 2.79 % ID/g; Drug uptake [33]: 4.19 % ID/g |
